Source: ChEMBL document CHEMBL1833790, “N-(2-{3-[3,5-bis(trifluoromethyl)phenyl]ureido}ethyl)-glycyrrhetinamide (6b): a novel anticancer glycyrrhetinic acid derivative that targets the proteasome and displays anti-kinase activity” (J Med Chem, 2011)
Active and inactive are the calls of the source. No cut-off for these calls is given here.

Columns and labels:
[1] = Chemical stability of the compound in MEM cell culture medium after 7 days by HPLC analysis; assay type: physicochemical; conditions: read-out: Stability
In short: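 Compound incubated in MEM culture medium at 37 °C for 7 days, then analysed by HPLC on RX-C8 (5 μm) column with MeOH–water 90:10 (0.1% TFA), diode-array detection. Expressed as % of incubated compound recovered.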

A549 = assay: Growth inhibition in apoptosis-resistant human A549 after 3 days by MTT assay; assay type: functional; conditions: A549, 72 h
In short: (§1)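 Cells grown in RPMI with 10% heat-inactivated FCS, 4 mM glutamine, gentamicin and penicillin–streptomycin. Drug exposure 3 days, growth read by MTT colorimetric assay. Nine concentrations from 0.01 to 100 μM in semilog steps, six replicates each; IC50 derived per cell line.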

SK-MEL-28 = assay: Growth inhibition in apoptosis-resistant human SK-MEL-28 after 3 days by MTT assay; assay type: functional; conditions: SK-MEL-28, 72 h; in short: as §1
T98G = assay: Growth inhibition in apoptosis-resistant human T98G after 3 days by MTT assay; assay type: functional; conditions: 72 h; in short: as §1
[2] = Growth inhibition in apoptosis-resistant human U373 after 3 days by MTT assay; assay type: functional, U-373MG ATCC; conditions: U373 MG, 72 h; in short: as §1
Hs 683 = assay: Growth inhibition in apoptosis-sensitive human Hs683 after 3 days by MTT assay; assay type: functional; conditions: Hs 683, 72 h; in short: as §1
PC-3 = assay: Growth inhibition in apoptosis-sensitive human PC3 after 3 days by MTT assay; assay type: functional; conditions: PC-3, 72 h; in short: as §1
MCF7 = assay: Growth inhibition in apoptosis-sensitive human MCF7 after 3 days by MTT assay; assay type: functional; conditions: MCF7, 72 h; in short: as §1
B16-F10 = assay: Growth inhibition in mouse B16F10 after 3 days by MTT assay; assay type: functional; conditions: B16-F10, 72 h; in short: as §1
[3] = target: T1, Peroxisome proliferator-activated receptor gamma (Homo sapiens) (UniProt P37231); assay: Activation of PPARgamma activity in human U373 cells at 60 uM after 6 hrs by spectrophotometric analysis relative to control; assay type: cell-based; conditions: U-373MG ATCC
T1 sequence (whole entry): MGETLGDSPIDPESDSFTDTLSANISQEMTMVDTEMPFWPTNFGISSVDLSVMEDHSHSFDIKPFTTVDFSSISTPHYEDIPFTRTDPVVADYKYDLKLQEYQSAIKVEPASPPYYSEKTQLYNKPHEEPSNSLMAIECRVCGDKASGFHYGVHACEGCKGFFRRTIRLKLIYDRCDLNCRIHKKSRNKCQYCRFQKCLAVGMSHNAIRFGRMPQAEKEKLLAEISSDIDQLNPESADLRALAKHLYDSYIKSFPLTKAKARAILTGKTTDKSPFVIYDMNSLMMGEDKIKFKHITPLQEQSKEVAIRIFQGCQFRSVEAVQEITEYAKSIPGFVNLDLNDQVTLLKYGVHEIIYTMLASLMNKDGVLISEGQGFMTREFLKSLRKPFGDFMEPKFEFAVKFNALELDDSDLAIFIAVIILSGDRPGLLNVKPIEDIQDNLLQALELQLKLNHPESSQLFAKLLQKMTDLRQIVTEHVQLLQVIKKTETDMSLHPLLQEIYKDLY
In short: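 U373 glioblastoma cells were exposed for 6 h. Nuclear extracts were prepared by hypotonic buffer, NP-40 lysis and a protease-inhibitor extraction buffer. Extracts were bound overnight at 4 °C in a PPAR-γ transcription-factor plate, then probed with primary antibody and HRP anti-rabbit secondary, 1 h each at room temperature. Developer ran 45 min, read at 450 nm. Triplicates, mean ± SD versus control.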

U-373MG ATCC [4] = assay: Inhibition of chymotrypsin-like activity of 20S proteasome in human U373 at 7 uM after 2 days by bioluminescence assay; assay type: cell-based
In short: (§2)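 U373 GBM cells seeded at 5000 cells/mL and grown 48 h, then treated for two days. Cells washed in PBS and permeabilised with 0.025% digitonin. Proteasome-Glo reagent added with Suc-LLVY-Glo (chymotrypsin-like), Z-LRR-Glo (trypsin-like) or Z-nLPnLD-Glo (caspase-like) substrate. Luminescence read after 10 min in the dark and normalised to a parallel MTT viability assay; triplicates. MG-132 at 0.5 μM used as reference.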

U-373MG ATCC [5] = assay: Inhibition of trypsin-like activity of 20S proteasome in human U373 cells at 7 uM after 2 days by bioluminescence assay; assay type: cell-based; in short: as §2
U-373MG ATCC [6] = assay: Inhibition of caspase-like activity of 20S proteasome in human U373 cells at 7 uM after 2 days by bioluminescence assay; assay type: cell-based; in short: as §2
U-373MG ATCC [7] = assay: Inhibition of chymotrypsin-like activity of 20S proteasome in human U373 cells at 60 uM after 2 days by bioluminescence assay; assay type: cell-based; in short: as §2
U-373MG ATCC [8] = assay: Inhibition of trypsin-like activity of 20S proteasome in human U373 cells at 60 uM after 2 days by bioluminescence assay; assay type: cell-based; in short: as §2
U-373MG ATCC [9] = assay: Inhibition of caspase-like activity of 20S proteasome in human U373 cells at 60 uM after 2 days by bioluminescence assay; assay type: cell-based; in short: as §2
U-373MG ATCC [10] = assay: Inhibition of chymotrypsin-like activity of 20S proteasome in human U373 cells at 0.5 uM after 2 days by bioluminescence assay; assay type: cell-based; in short: as §2
U-373MG ATCC [11] = assay: Inhibition of trypsin-like activity of 20S proteasome in human U373 cells at 0.5 uM after 2 days by bioluminescence assay; assay type: cell-based; in short: as §2
U-373MG ATCC [12] = assay: Inhibition of caspase-like activity of 20S proteasome in human U373 cells at 0.5 uM after 2 days by bioluminescence assay; assay type: cell-based; in short: as §2

Row | SMILES | remaining at 168 h [1] | GI50 (A549) | GI50 (SK-MEL-28) | GI50 (T98G) | GI50 [2] | GI50 (Hs 683) | GI50 (PC-3) | GI50 (MCF7) | GI50 (B16-F10) | Activity [3] | inhibition (U-373MG ATCC [4]) | inhibition (U-373MG ATCC [5]) | inhibition (U-373MG ATCC [6]) | inhibition (U-373MG ATCC [7]) | inhibition (U-373MG ATCC [8]) | inhibition (U-373MG ATCC [9]) | inhibition (U-373MG ATCC [10]) | inhibition (U-373MG ATCC [11]) | inhibition (U-373MG ATCC [12])
1 | CC(C)(C)OC(=O)NCCNC(=O)[C@@]1(C)CC[C@]2(C)CC[C@]3(C)C(=CC(=O)[C@@H]4[C@@]5(C)CC[C@H](O)C(C)(C)[C@@H]5CC[C@]43C)[C@@H]2C1 | 93% | 43 µM | 60 µM | 73 µM | 57 µM | 63 µM | 41 µM | 37 µM | 48 µM |  |  |  |  |  |  |  |  |  | 
2 | CC1(C)[C@@H](O)CC[C@]2(C)[C@H]3C(=O)C=C4[C@@H]5C[C@@](C)(C(=O)NCCNC(=O)c6ccc(C#N)cc6)CC[C@]5(C)CC[C@@]4(C)[C@]3(C)CC[C@@H]12 | 92% | 68 µM | 35 µM | 77 µM | 76 µM | 67 µM | 72 µM | 27 µM | 31 µM |  |  |  |  |  |  |  |  |  | 
3 | COc1ccc(CCNC(=O)[C@@]2(C)CC[C@]3(C)CC[C@]4(C)C(=CC(=O)[C@@H]5[C@@]6(C)CC[C@H](O)C(C)(C)[C@@H]6CC[C@]54C)[C@@H]3C2)cc1 | 91% | 37 µM | > 100 µM | 68 µM | 49 µM | 61 µM | 34 µM | 36 µM | 31 µM |  |  |  |  |  |  |  |  |  | 
4 | CSCCCNC(=S)NCCNC(=O)[C@@]1(C)CC[C@]2(C)CC[C@]3(C)C(=CC(=O)[C@@H]4[C@@]5(C)CC[C@H](O)C(C)(C)[C@@H]5CC[C@]43C)[C@@H]2C1 | 93% | 38 µM | 33 µM | 35 µM | 35 µM | 36 µM | 39 µM | 30 µM | 33 µM |  |  |  |  |  |  |  |  |  | 
5 | CC1(C)[C@@H](O)CC[C@]2(C)[C@H]3C(=O)C=C4[C@@H]5C[C@@](C)(C(=O)NCCN)CC[C@]5(C)CC[C@@]4(C)[C@]3(C)CC[C@@H]12 | 90% | 31 µM | > 100 µM | > 100 µM | 32 µM | 58 µM | 31 µM | 59 µM | 30 µM | Active | Active | Active | Active | Active | Active | Active | Active | Active | Active
6 | COc1cccc(C(=O)NCCNC(=O)[C@@]2(C)CC[C@]3(C)CC[C@]4(C)C(=CC(=O)[C@@H]5[C@@]6(C)CC[C@H](O)C(C)(C)[C@@H]6CC[C@]54C)[C@@H]3C2)c1 | 99% | 63 µM | 42 µM | 77 µM | 75 µM | 58 µM | 72 µM | 46 µM | 31 µM |  |  |  |  |  |  |  |  |  | 
